Shown are actives, neighbours in structure and some others; about 29% of the full set was active somewhere.
tolC growth inh: E. coli tolC mutant growth inhibition; E. coli BW25113 tolC mutant growth, OD615; growth inhibition, % at 10 µM (by protocol); 65,000 tested, 2.2% active; AID 573;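 active = growth inhibition at or above a cutoff equal to the mean over every tested compound plus 3 SD, cut at about 60% in these data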;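 note: growth measured after 20 h incubation at 37 °C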
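Test system – E. coli BW25113 ΔtolC::kan, tolC deletion mutant strain · Detection – OD at 615 nm · Buffer or medium – LB with kanamycin 50 µg/mL · Times – 20 h compound exposure of bacteria at 37 °C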
E coli WT exp: growth inhibitors of E. coli BW25113 wild type; 98,000 tested, 0.15% active; growth inhibition, % at 100 µM; OD600 absorbance;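 active = growth inhibition above about 50% at one test dose, limit read from the data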;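 note: growth measured after 20 h incubation at 37 °C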
CYP2C19 inhib: inhibitors of human CYP2C19; P33261; CYP2C19 Supersomes, luciferin-H EGE luminescence, 30 min; inhibition, % at 5 µM; 96,000 tested, 21% active; AID 778;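 active = CYP2C19 inhibition above a set limit at 5 µM in the primary screen, cut at about 50% in these data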;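 note: plate controls were negative control wells for no effect and 2.5 mM tranylcypromine positive control for full effect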
CYP2C19 act: increases human CYP2C19 enzyme activity | 96,000 tested, under 10 active | AID 1025 | P33261 | recombinant CYP2C19, luciferin-H EGE luminescence; active compounds read high; 0 = fully inhibited enzyme, 1 = untreated enzyme | activation factor at 5 µM;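 active = activation factor of at least 2 at 5 µM in the primary screen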;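 note: 0 = wells with 2.5 mM tranylcypromine and 1 = vehicle-only wells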
CYP2C9 inh: blocks human cytochrome P450 2C9; P11712; CYP2C9 Supersomes, luciferin-H conversion, luminescence; inhibition, % at 5 µM; 96,000 tested, 20% active; AID 777;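 active = blocking of liver enzyme CYP2C9 beyond about 50% at 5 µM, limit read from the data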
Target sequence (P11712 whole entry, looked up): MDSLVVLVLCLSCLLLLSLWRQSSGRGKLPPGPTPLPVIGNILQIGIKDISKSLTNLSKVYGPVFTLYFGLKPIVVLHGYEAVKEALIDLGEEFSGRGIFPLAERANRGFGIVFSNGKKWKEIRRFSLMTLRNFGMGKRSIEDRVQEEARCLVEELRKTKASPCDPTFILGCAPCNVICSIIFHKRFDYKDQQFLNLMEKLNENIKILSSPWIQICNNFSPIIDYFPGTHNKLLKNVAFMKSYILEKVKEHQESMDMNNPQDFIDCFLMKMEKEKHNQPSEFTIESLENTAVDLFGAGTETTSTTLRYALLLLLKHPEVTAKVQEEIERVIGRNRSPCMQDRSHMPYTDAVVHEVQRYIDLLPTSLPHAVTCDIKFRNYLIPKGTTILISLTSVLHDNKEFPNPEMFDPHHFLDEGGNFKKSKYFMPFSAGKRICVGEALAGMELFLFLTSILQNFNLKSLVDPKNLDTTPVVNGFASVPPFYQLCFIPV
CYP2C9 activ: CYP2C9 (human) activation; 96,000 tested, 1.4% active; recombinant CYP2C9, luciferin-H conversion, luminescence; active compounds read high; factor 1 = untreated enzyme, 0 = blocked; activation factor at 5 µM; AID 1024; P11712;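 active = activation factor of 2 or more for CYP2C9 at a 5 µM dose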;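 note: 0 = sulfaphenazole-blocked wells and 1 = vehicle-only wells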
The depositor's hits bear a star; · = no result given.

SMILES	tolC growth inh	E coli WT exp	CYP2C19 inhib	CYP2C19 act	CYP2C9 inh	CYP2C9 activ
CCOC(=O)c1ccc2c(c1)nc(COc1ccc(OC)cc1)n2CC	·	-9.0	75.8*	0.2	55.3*	0.4
Cc1cc(=O)c2ccccc2s1	-16.8	11.0	28.3	0.7	-13.0	1.1
CC(=O)c1cn(CC(=O)NCc2cccnc2)c2ccccc12	-21.6	0.0	77.3*	0.2	83.3*	0.2
CC(C)COC(=O)c1cc(-c2ccc(/C=N/n3cnnc3)o2)ccc1Cl	19.3	13.0	23.2	0.8	37.5	0.6
CCCC1C2C(=O)N(c3ccccc3)C(=O)C2ON1c1ccccc1 (stereo unspecified)	·	3.0	56.0*	0.4	55.4*	0.4
O=C1NC(c2ccccc2)C(C(=O)c2cccs2)=C1O (stereo unspecified)	-6.6	-3.0	-1.5	1	-0.1	1
CC(C)(C)c1cc(CN2CCCC(O)C2)c(O)c(C(C)(C)C)c1 (stereo unspecified)	19.5	7.0	21.3	0.8	37.4	0.6
O=C(NCCC1=CCCCC1)C1CCN(S(=O)(=O)N2CCOCC2)CC1	-14.1	-1.0	-6.5	1.1	-7.5	1.1
CC1(C)Cc2c(cnn2-c2ccccc2)-c2c1c1ccccc1n2CC(O)CBr (stereo unspecified)	·	-2.0	52.6*	0.5	54.8*	0.5
CCOc1cc(N2CCOCC2)c(OCC)cc1NC(=O)Cc1cccc2ccccc12	·	-12.0	54.6*	0.5	41.5	0.6
O=C(CSc1nnc(-c2ccc(O)cc2)o1)N1CCOCC1	-18.3	4.0	-4.7	1	-147.9	2.5*
CSc1nc(N(C)NC(=O)c2ccccc2)c2ccccc2n1	·	-1.0	88.0*	0.1	65.0*	0.3
Cc1ccc(S(=O)(=O)N(CC(=O)N/N=C/c2cccc3c2OCCO3)c2ccccc2F)cc1	·	-9.0	82.2*	0.2	93.6*	0.1
Cn1c(=O)n(Cc2ccccc2)c(=O)c2c1nc1n2CCCN1Cc1ccccc1	62.2*	9.0	16.9	0.8	1.4	1
FC(F)(F)c1nc(Oc2ccccc2)c2ccccc2n1	·	6.0	38.1	0.6	32.8	0.7
CCOC(=O)CSc1nc(C(C)C)nc2ccccc12	·	8.0	28.1	0.7	25.0	0.8
Nc1nc2nc(SCC(=O)N3CCCc4ccccc43)[nH]c2c(=O)[nH]1	-22.3	-9.0	-18.9	1.2	-19.0	1.2
CCOC(=O)C(C)Sc1nnc(-c2ccccc2O)n1Cc1ccccc1 (stereo unspecified)	21.8	6.0	30.8	0.7	30.9	0.7
O=C1CC(C(=O)Nc2ccc(C(=O)O)cc2)C(c2ccccc2)O1 (stereo unspecified)	·	-12.0	-8.7	1.1	3.2	1
Cc1c(Cl)cccc1NC(=O)c1nc(C)n(-c2cc(OC(C)C)c(Cl)cc2Cl)n1	·	-10.0	6.9	0.9	83.3*	0.2
CCS(=O)(=O)N1CCCC(C(=O)NCCc2ccccc2)C1 (stereo unspecified)	·	-9.0	15.9	0.8	26.6	0.7
Cc1ccc(C)c(CN2CCNC2=O)c1	-14.0	-4.0	·	·	·	·
CCN(CC)C(=O)CSc1nc2c(sc(=S)n2Cc2ccco2)c(=O)n1-c1ccccc1	·	-13.0	35.9	0.6	52.4*	0.5
Nc1nc(SCC(=O)N2CCc3ccccc32)[nH]c(=O)c1-c1ccccc1	11.9	0.0	9.2	0.9	44.5	0.6
COc1cccc(N2CCN(Cc3ccsc3)CC2)c1	·	15.0	90.7*	0.1	50.4*	0.5
SMILES	tolC growth inh	E coli WT exp	CYP2C19 inhib	CYP2C19 act	CYP2C9 inh	CYP2C9 activ
Cc1ccc(NC(=O)CCSc2nnnn2-c2ccc3c(c2)OCO3)cc1C	52.9	-13.0	74.0*	0.3	49.1	0.5
CCOc1ncccc1C(=O)NCc1ccc(OC)cc1	·	3.0	51.7*	0.5	52.5*	0.5
COc1ccc(CN(C(=O)c2ccc(-c3ccccc3)[nH]2)C(C(=O)NCC2CCCO2)c2ccc(C)o2)cc1 (stereo unspecified)	·	-11.0	58.2*	0.4	45.6	0.5
Cc1ccc2c(c1)c(C)c(C)n2CC(O)CN1CCCCC1C (stereo unspecified)	-0.9	-5.0	74.6*	0.3	5.4	0.9
COC(=O)c1ccc(NC(=O)CSc2nnc(COc3ccccc3)n2C)cc1	2.2	-6.0	15.1	0.8	17.1	0.8
COc1ccc2cc(/C=N/NC(=O)CSCc3ccc([N+](=O)[O-])cc3)c(Cl)nc2c1	·	-7.0	11.6	0.9	3.2	1
CCCN(CCC)C(=S)NC(=O)c1ccc(Cl)cc1Cl	·	9.0	47.1	0.5	18.8	0.8
CCn1nc(NC(=O)c2ccncc2)c2cc3ccccc3nc21	-1.0	-3.0	69.6*	0.3	67.0*	0.3
O=S(=O)(c1ccc2oc3ccc(S(=O)(=O)N4CCCC4)cc3c2c1)N1CCCC1	-0.9	·	·	·	·	·
O=S(=O)(CCSc1nc2ccccc2s1)c1nc2ccccc2s1	·	-10.0	24.5	0.8	73.8*	0.3
CC(C)Nc1nc(NC(C)C)nc(OCCOC(=O)Nc2ccccc2)n1	·	13.0	30.4	0.7	29.8	0.7
OC(CN1C2=NCCN2c2ccccc21)c1ccc2c(c1)OCO2 (stereo unspecified)	-15.9	7.0	12.5	0.9	15.0	0.8
Cc1cccc(C)c1OCCCCn1cnc2ccccc2c1=O	·	-2.0	19.4	0.8	53.1*	0.5
S=C(c1ccc(-c2cccc(Cl)c2)o1)N1CCOCC1	46.1	-1.0	50.3*	0.5	15.9	0.8
COc1cccc(C2C(C#N)=C(N)Oc3cc(C)n(Cc4ccco4)c(=O)c32)c1 (stereo unspecified)	-1.9	-12.0	48.0	0.5	30.8	0.7
CCN(CC)c1nc2ccccc2c(N)c1-c1ccccc1	·	11.0	36.6	0.6	35.6	0.6
CCCn1c(Nc2ccc(Cl)cc2)nc2ccccc21	·	-1.0	-4.6	1	2.2	1
O=C(COC(=O)CC1CC2CCC1C2)NC(=O)NCc1ccco1 (stereo unspecified)	·	-2.0	63.4*	0.4	69.5*	0.3
COc1cccc(C2C(C(=O)c3cc4cccc(OC)c4o3)=C(O)C(=O)N2c2cc(C)on2)c1OC (stereo unspecified)	29.6	-5.0	10.2	0.9	85.2*	0.1
CCCCn1c(SCC(=O)NC(C)CC)nc2ccc(N3CCOCC3)cc2c1=O (stereo unspecified)	·	-10.0	27.8	0.7	60.3*	0.4
COc1ccc(-c2[nH]ncc2-c2cnn(-c3ccccc3)c2)c(O)c1	92.9*	1.0	69.4*	0.3	82.4*	0.2
CN(Cc1ccccc1)C(=O)CNC(=O)Cn1cnc2ccccc2c1=O	5.4	11.0	-2.7	1	16.4	0.8
Cc1c(Br)c([N+](=O)[O-])nn1C(C)C(=O)NCc1cccnc1 (stereo unspecified)	·	0.0	76.2*	0.2	56.8*	0.4
COc1ccc(NC(C)=O)cc1NC(=O)CCn1c(=O)sc2ccccc21	-7.0	·	·	·	·	·

Assay outcomes as filed in PubChem BioAssay.
